For data set [1], the system named is NCI-H460. The data set is described as follows: MTT assay, NCI-H460. It is filed as cell-based, human. To be noted: read-out: IC50 Value NCI-H460, 72 hours. The procedure, abridged:
(§1)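 Human NSCLC lines were kept in RPMI 1640 with 10% FBS at 37 °C, 5% CO2, passaged every 2–3 days. Cells were seeded at 5,000–7,000/well depending on line and left 24 h. Test compound in DMSO/water (1 mM stock) was added at final 1, 4, 16 and 32 μM in medium, 6 replicates, for 72 h. MTT was applied for 3–4 h, then medium was replaced by DMSO for 15 min and OD read at 540 nm. IC50 is growth inhibition of 50% versus untreated cells.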
A general note: Tetrazolium dyes change colour on reduction, which living cells bring about.

Data set [2] deals with NCI-H1975. Description: MTT assay, NCI-H1975. It is filed as cell-based, human. To be noted: read-out: IC50 Value NCI-H1975, 72 hours. The procedure, abridged: as §1
The subject of data set [3] is A549. The data set is described as follows: MTT assay, A549. It is filed as cell-based, human. Conditions: read-out: IC50 Value A549, 72 hours. A digest of the protocol: as §1
Data set [4] has as its system HCC827. The data set is described as follows: MTT assay, HCC827. It is filed as cell-based, human. Conditions: read-out: IC50 Value HCC827, 72 hours. The procedure, abridged:
as §1

For data set [5], the system named is nine NSCLC cell lines. The data set is described as follows: NCI-60 one-dose assay, average over nine NSCLC cell lines. It is filed as cell-based. To be noted: Homo sapiens, 48 h, read-out: Growth % Average. The procedure, abridged:
(§2)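 NCI DTP single-dose screen. Cells were seeded at a density tied to doubling rate and incubated 24 h, then exposed to test compound at 10 μM for 48 h. Growth percentage is relative to the starting cell population: positive means net growth, negative means cell loss. It is given per NSCLC line or as the mean across the nine NSCLC lines.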

Data set [6] deals with NSCLC cell lines (NCI-H460, NCI-H1975, HCC827, and A549). The data set is described as follows: MTT assay, panel of four NSCLC cell lines. It is filed as cell-based, human. The procedure, abridged: as §1
Data set [7] relates to C57BL/6 mice. The data set is described as follows: Preliminary in vivo toxicity study. Conditions: 20 mg/kg IP on days 0, 7, 14 and 29.
Data set [8] has as its system A549/ATCC. The data set is described as follows: NCI-60 five-dose assay, A549/ATCC. It is filed as cell-based. To be noted: 48 hours, total growth inhibition.
For data set [9], the system named is NCI-H522. Description: NCI-60 five-dose assay, NCI-H522. To be noted: 48 hours, total growth inhibition. It is filed as cell-based, human.
The subject of data set [10] is HOP-92. The data set is described as follows: NCI-60 five-dose assay, HOP-92. It is filed as cell-based, human. Conditions: 48 hours, total growth inhibition.
Data set [11] concerns NCI-H522. The data set is described as follows: NCI-60 one-dose assay, NCI-H522. It is filed as cell-based. To be noted: Homo sapiens, NCI-H522, 48 h, read-out: Growth % NCI-H522. The procedure, abridged: as §2
Data set [12] has as its system NCI-H23. The data set is described as follows: NCI-60 five-dose assay, NCI-H23. It is filed as cell-based, human. To be noted: 48 hours, total growth inhibition.
For data set [13], the system named is EKVX. The data set is described as follows: NCI-60 five-dose assay, EKVX. It is filed as cell-based, human. To be noted: 48 hours, total growth inhibition.
In data set [14] the test system is NSCLC cell lines. The data set is described as follows: NCI-60 five-dose assay, ranges over NSCLC cell lines. It is filed as cell-based. To be noted: Homo sapiens; for GI50: read-out: GI50 values, range over NSCLC cell lines; for CC50: read-out: LC50 values, range over NSCLC cell lines.
Data set [15] relates to HOP-62. Description: NCI-60 five-dose assay, HOP-62. It is filed as cell-based, human. To be noted: 48 hours, total growth inhibition.
Data set [16] concerns NCI-H322M. The data set is described as follows: NCI-60 five-dose assay, NCI-H322M. It is filed as cell-based, human. Conditions: 48 hours, total growth inhibition.
The subject of data set [17] is NCI-H460. The data set is described as follows: NCI-60 one-dose assay, NCI-H460. It is filed as cell-based. To be noted: Homo sapiens, NCI-H460, 48 h, read-out: Growth % NCI-H460. The procedure, abridged: as §2
Data set [18] has as its system NCI-H226. The data set is described as follows: NCI-60 five-dose assay, NCI-H226. It is filed as cell-based, human. Conditions: 48 hours, total growth inhibition.
The test system of data set [19] is NCI-H460. Description: NCI-60 five-dose assay, NCI-H460. It is filed as cell-based, human. Conditions: 48 hours, total growth inhibition.

This note sets out measurements from publication PMC7903221 (Bioorganic & medicinal chemistry, 2020).

The structures appear in SMILES notation.

The term IC50 denotes the midpoint of a concentration-inhibition curve. The term GI50 denotes the concentration that inhibits growth by half.

For `N.N.[Cl][Pt][Cl]` [Cisplatin, cisplatin], the half-maximal inhibitory concentration (IC50) in [1] is 6 µM; in data set [2], 3 µM; in [3] it was 5 µM; in [4], 9 µM.

In the case of `[Br-].[Br-].c1ccc2cc(Cn3cc[n+](Cn4cc[n+](Cc5ccc6ccccc6c5)c4)c3)ccc2c1` [Compound 1, 1-(naphthalen-2-ylmethyl)-3-((3-(naphthalen-2-ylmethyl)-imidazolium-1-yl)methyl)-imidazolium bromide], the activity at 10 µM in data set [5] is 79.5%. Further, the “IC50 values for three of the four cell lines” value in data set [6] (MTT, 72 hours, three of the four cell lines tested) is on record as “above the testing concentration”.

As for `c1ccc2cc(Cn3cc[n+](CCn4cc[n+](Cc5ccc6ccccc6c5)c4)c3)ccc2c1` [Compound 2, 1-(naphthalen-2-ylmethyl)-3-(2-(3-(naphthalen-2-ylmethyl)-imidazolium-1-yl)ethyl)-imidazolium bromide], the activity at 10 µM in [5] came to 80.9%.

Turning to `c1ccc2cc(Cn3cc[n+](CCCn4cc[n+](Cc5ccc6ccccc6c5)c4)c3)ccc2c1` [Compound 3, 1-(naphthalen-2-ylmethyl)-3-(3-(3-(naphthalen-2-ylmethyl)-imidazolium-1-yl)propyl)-imidazolium bromide], in [5], the activity at 10 µM is 72.8%.

As for `c1ccc2cc(Cn3cc[n+](CCCCCn4cc[n+](Cc5ccc6ccccc6c5)c4)c3)ccc2c1` [Compound 5, 1-(naphthalen-2-ylmethyl)-3-(5-(3-(naphthalen-2-ylmethyl)-imidazolium-1-yl)pentyl)-imidazolium bromide], in data set [5], the activity at 10 µM came out at 53.9%.

Turning to `c1ccc2cc(Cn3cc[n+](CCCCCCn4cc[n+](Cc5ccc6ccccc6c5)c4)c3)ccc2c1` [Compound 6, 1-(naphthalen-2-ylmethyl)-3-(6-(3-(naphthalen-2-ylmethyl)-imidazolium-1-yl)hexyl)-imidazolium bromide], the activity at 10 µM in [5] worked out at 47.3%.

Regarding `c1ccc2cc(Cn3cc[n+](CCCCCCCn4cc[n+](Cc5ccc6ccccc6c5)c4)c3)ccc2c1` [Compound 7, 1-(naphthalen-2-ylmethyl)-3-(7-(3-(naphthalen-2-ylmethyl)-imidazolium-1-yl)heptyl)-imidazolium bromide], in data set [5], the activity at 10 µM is 30%.

With `[Br-].[Br-].c1ccc2cc(Cn3cc[n+](CCCCCCCCCCn4cc[n+](Cc5ccc6ccccc6c5)c4)c3)ccc2c1` [Compound 10, 1-(naphthalen-2-ylmethyl)-3-(10-(3-(naphthalen-2-ylmethyl)-imidazolium-1-yl)decyl)-imidazolium bromide], in [7], the tolerability result is reported as “well tolerated”. Moreover, the “TGI A549/ATCC” value in [8] was determined as 13.3 µM. Also, the “TGI NCI-H522” value in [9] stood at 1.94 µM. Besides, the “TGI HOP-92” value in data set [10] is 2.96 µM. Moreover, the activity at 10 µM in [11] was -72.3%. Also, in [5], the activity at 10 µM was determined as 2.47%. The “TGI NCI-H23” value in data set [12] is 3.35 µM. Moreover, the “TGI EKVX” value in data set [13] amounted to 9.07 µM. Also, in data set [14], the GI50 is 0.396 to 3.55 µM and the CC50 was in the range of 15.2 to 58.4 µM. In addition, in [15], the “TGI HOP-62” value was 7.24 µM.

For `[Br-].[Br-].c1ccc2cc(Cn3cc[n+](CCCCCCCCCCCCn4cc[n+](Cc5ccc6ccccc6c5)c4)c3)ccc2c1` [Compound 12, 1-(naphthalen-2-ylmethyl)-3-(12-(3-(naphthalen-2-ylmethyl)-imidazolium-1-yl)dodecyl)-imidazolium bromide], the “TGI A549/ATCC” value in [8] was 3.57 µM. For the same molecule, the “TGI NCI-H522” value in data set [9] came to 1.25 µM. For the same molecule, the “TGI HOP-92” value in [10] stood at 1.40 µM. In data set [5], the activity at 10 µM is -60.9%. Moreover, the “TGI NCI-H322M” value in data set [16] was 3.90 µM. In addition, the “TGI NCI-H23” value in data set [12] worked out at 2.40 µM. In data set [6] (Homo sapiens, 72 h, read-out: IC50 values for three of the four cell lines), the concentration for half-maximal inhibition (IC50) was under 1 µM. Also, the activity at 10 µM in data set [17] is -69.9%. For the same molecule, the “TGI EKVX” value in [13] was determined as 4.20 µM. In data set [14], the GI50 was in the range of 0.47 to 0.984 µM and the CC50 is 7.29 to 14.6 µM. The “TGI HOP-62” value in data set [15] is 2.65 µM. Besides, the “TGI NCI-H226” value in data set [18] amounted to 5.52 µM. Also, the “TGI NCI-H460” value in data set [19] was found to be 2.96 µM.
